LMPTP block – blocks human LMPTP phosphatase; P24666; recombinant LMPTP-A, OMFP fluorogenic substrate, fluorescence intensity; inhibition, % at 20 µM; 0.22% of 360,000 active;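 active = compounds that cut the enzyme signal by at least half of the control window in the single-dose screen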;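 note: plate controls were DMSO wells with enzyme plus substrate for no effect and substrate without enzyme for full effect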
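Test system – LMPTP-A phosphatase enzyme · Quantity – 0.625 nM LMPTP-A final · Reagent – OMFP substrate, 400 µM final · Dosing – one test concentration per compound, 20 µM, with 3% DMSO overall · Timing – 50 min enzyme reaction at room temperature, protected from light · Detection – fluorescence intensity · Controls – substrate-only low control, DMSO enzyme-plus-substrate high control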
Scp-1 inhibitor – blocks human Scp-1 phosphatase activity. Recombinant Scp1, phosphopeptide, malachite green phosphate absorbance. inhibition, % at 20 µM. 0.88% of 340,000 active. AID 493091;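 active = inhibition above about 50% at 20 µM, limit read from the data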;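 note: plate controls were DMSO wells with enzyme for no effect and wells lacking enzyme for full effect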
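System: truncated SCP-1 phosphatase (76-261aa); medium: Tris acetate buffer pH 5.5 with MgCl2 and Tween-20; incubation: 45 min room-temperature reaction, 5 min colour, 30 min stabiliser; compound: single 20 µM dose, 1% DMSO; reagent: Phosphorylated 17-residue peptide substrate; read-out: % inhibition at 20 µM; technique: colorimetric free-phosphate detection, absorbance 630 nm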
SUMO1 PPI mod – SUMO1-SIM interaction modulation | 0.33% of 360,000 active | inhibition, % at 20 µM | P63165 | SUMO1 binding to a labelled peptide, TR-FRET, 1 h; in the data active = inhibition above about 37%
Target sequence (P63165 whole entry, looked up): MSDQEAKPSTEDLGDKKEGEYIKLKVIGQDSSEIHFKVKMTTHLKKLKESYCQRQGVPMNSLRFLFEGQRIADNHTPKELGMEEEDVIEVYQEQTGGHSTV
STEP block – inhibitors of human striatal-enriched phosphatase STEP | P54829 | recombinant STEP, OMFP fluorogenic substrate, fluorescence | inhibition, % at 20 µM | 0.25% of 360,000 active;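 active = inhibition at 20 µM, scaled per plate between control wells, above about 37%, limit read from the data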;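 note: 0% = DMSO with enzyme and substrate and 100% = substrate only without enzyme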
Target sequence (P54829 whole entry, looked up): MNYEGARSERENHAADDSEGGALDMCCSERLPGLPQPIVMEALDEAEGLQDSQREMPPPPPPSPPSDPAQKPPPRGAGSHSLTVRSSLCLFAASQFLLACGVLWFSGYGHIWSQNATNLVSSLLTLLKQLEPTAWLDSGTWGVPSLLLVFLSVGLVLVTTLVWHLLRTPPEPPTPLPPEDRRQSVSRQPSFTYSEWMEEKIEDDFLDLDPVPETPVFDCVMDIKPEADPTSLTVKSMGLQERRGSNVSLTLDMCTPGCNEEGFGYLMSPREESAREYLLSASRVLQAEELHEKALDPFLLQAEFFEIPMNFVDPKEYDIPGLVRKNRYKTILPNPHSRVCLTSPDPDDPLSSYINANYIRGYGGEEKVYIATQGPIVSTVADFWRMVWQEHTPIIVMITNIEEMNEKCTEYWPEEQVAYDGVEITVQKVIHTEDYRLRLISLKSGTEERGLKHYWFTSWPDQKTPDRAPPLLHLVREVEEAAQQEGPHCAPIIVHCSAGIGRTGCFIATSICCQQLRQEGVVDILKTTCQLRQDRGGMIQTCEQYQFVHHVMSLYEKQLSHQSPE
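Assay system: isolated STEP enzyme / Timing: 20 min at room temperature, dark / Doses: 20 µM, 1% DMSO / Technique: fluorescence intensity, excitation 480 nm, emission 540 nm / Reagent: fluorogenic phosphatase substrate OMFP at 25 µM final / Measure: percent inhibition scaled to no-enzyme and uninhibited-enzyme controls, plate-pattern corrected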
DNMT1 block – blocks human DNA methyltransferase DNMT1; P26358; DNMT1 molecular beacon, Hinp1I cleavage, fluorescence; inhibition (reported as % activation of signal), % at 10 µM; 0.83% of 360,000 active; AID 588458; in the data active = inhibition above about 50%
An asterisk follows results filed as active; . = no result shown; + = active, no number. Shown are actives, neighbours in structure and some others; about 1.7% of the full set was active somewhere.

SMILES	LMPTP block	Scp-1 inhibitor	SUMO1 PPI mod	STEP block	DNMT1 block
O=C(Nc1ccn(Cc2ccc(Cl)cc2)n1)c1ccc2c(c1)OCO2	-0.5	-5.3	40.1*	-1.3	-7.8
CC(Nc1nc(-c2cccnc2)nc2ccccc12)c1ccc(F)cc1 (stereo unspecified)	35.8	-5.3	1.2	0.4	-4.2
COCCNc1nc(NCc2ccc(C)cc2C)c2sccc2n1	59.3*	.	-0.8	0.3	4.2
O=Cc1ccnc(-c2ccc(OC(=O)c3ccco3)cc2)n1	0.6	-8.6	55.7*	3.3	-7.7
C(=N\n1c2ccccc2c2ccccc21)/c1ccccc1	1.9	-7.8	-4.7	-1.4	-1.9
COc1ccccc1Nc1ccc(S(=O)(=O)N2CCCCC2)cc1[N+](=O)[O-]	2.5	-7.3	-17.8	0.0	-2.6
Cn1cc([N+](=O)[O-])c(C(=O)Nc2ccc(-c3nc4ccccc4o3)cc2)n1	0.5	14.7	45.9*	1.3	3.1
CC(C)Cc1ccc(CN2CCCC(NC(=O)CSc3nncn3C)C2)cc1 (stereo unspecified)	0.5	.	-1.1	-1.4	0.6
CCN(CC)S(=O)(=O)c1ccc(S(=O)(=O)NCc2cccs2)cc1	0.0	5.9	-0.7	0.0	0.7
CN=C1N(C)C[C@@H]2[C@@H]3C(=O)N(C)C(=O)[C@@H]3[C@](C)(C(=O)OC)N12	-0.5	-1.3	6.4	-3.8	2.4
O=C(Nc1ccc(Cl)cc1)C1CCCN(C2=NS(=O)(=O)c3ccccc32)C1 (stereo unspecified)	-0.8	-6.8	4.7	-0.3	-5.2
CS(=O)(=O)c1ccc2c(c1)sc1nc(=O)c(/C=C3/C=CC(=O)C(O)=C3)c(N)n12	29.6	70.7*	-2.6	12.4	10.8
Cc1ccc2nc3c(cc(C(=O)NCc4ccccc4)c(=N)n3CCCn3ccnc3)c(=O)n2c1	56.6*	2.5	-24.1	-0.1	12.8
CC(=O)Nc1ccc(CNc2nc(NCC3CC3)nc3ccsc23)cc1	59.6*	.	1.5	3.7	-0.3
O=c1c(Br)ccc(Br)cc1Br	1.2	-10.4	25.1	74.0*	59.0*
COc1cccc(/C=N\NC(=O)c2ccc(Cn3cc(Br)c([N+](=O)[O-])n3)o2)c1O	8.5	-5.3	-11.4	5.4	-1.4
N=c1c2c(-c3ccccc3)c(-c3ccccc3)n(Cc3ccccc3)c2ncn1CCCn1ccnc1	57.0*	29.5	-9.8	2.7	3.1
O=C(Nc1nc2ccsc2c(=O)s1)c1ccco1	-0.1	53.9*	39.2*	7.7	44.1
O=C(CNc1cccc2ccccc12)N/N=C/C=C/c1ccco1	5.1	-8.1	-11.9	0.7	-17.8
C=CC(=O)N1C/C(=C/c2ccc(F)cc2)C(=O)/C(=C\c2ccc(F)cc2)C1	7.2	84.7*	75.7*	24.5	92.9*
COc1ccc(Cl)cc1Cn1c(C)c(C(=O)NCc2cccc(Cl)c2)sc1=O	7.8	.	2.7	3.1	-10.0
Cc1nnc(N=c2ssnc2Cl)o1	55.5*	11.9	-5.5	14.4	-9.7
COCCNc1nc(NCc2cccc(OC)c2OC)c2sccc2n1	62.2*	.	5.3	-2.4	-3.9
CC(=O)Oc1cc2cccc(OC(C)=O)c(=O)c2c(OC(C)=O)c1OC(C)=O	29.6	58.2*	-6.5	3.9	59.1*
Fc1ccccc1-c1nc(NC2CCCC2)c2ccccc2n1	69.6*	-1.6	0.3	-1.9	1.1
SMILES	LMPTP block	Scp-1 inhibitor	SUMO1 PPI mod	STEP block	DNMT1 block
CSc1cccc(NC(=S)NC(=O)CCc2ccccc2)c1	3.4	-20.2	38.3*	4.2	-1.3
COc1ccccc1CNc1nc(NCc2cnc(C)cn2)c2sccc2n1	79.9*	.	2.4	-0.3	3.4
CCC1(C)Cc2c(sc(NC(=S)NC(=O)c3ccccc3)c2C#N)CO1 (stereo unspecified)	51.9*	-3.1	-5.1	0.9	-5.0
CC(NC1=CC(=O)c2cccnc2C1=O)C(O)c1ccccc1 (stereo unspecified)	6.9	-0.3	-18.2	0.7	72.3*
O=C1OCc2ccc([N+](=O)[O-])cc21	-0.2	-12.4	-25.0	-1.0	-1.5
Cc1cccc(N2C(=O)c3cccc4c(N)ccc(c34)C2=O)c1	-8.4	0.5	-107.3	-114.7	75.3*
COc1cccc(CNC(=O)Cn2cccc2)c1	-0.8	5.5	-2.3	-3.0	0.8
CN(C)c1ccc(C(=O)N=c2sccn2C)cc1[N+](=O)[O-]	1.0	-4.7	-14.2	-0.8	-0.8
COc1ccc(S(=O)(=O)N2CCN(CC(=O)c3ccc(O)c(O)c3)CC2)cc1	69.9*	-5.1	-2.3	2.4	3.2
Cc1ccc(C2Cc3cc(O)c(O)cc3CN2)cc1 (stereo unspecified)	-1.2	-10.5	-4.5	1.1	0.7
CCCCn1c(=O)[nH]c2nc3cc(N)ccc3nc2c1=O	-3.0	-5.1	-19.5	-77.1	54.1*
COC(=O)C1=C(COc2ccccc2)NC(=O)NC1c1ccc(Br)cc1 (stereo unspecified)	1.3	40.6	75.5*	-0.1	-0.5
Nc1ncnc2oc(-c3ccco3)c(-c3ccco3)c12	61.2*	65.9*	31.2	29.7	93.3*
CCOC(=O)CC(NS(=O)(=O)c1ccc2[nH]c(=O)sc2c1)c1ccc(C)cc1 (stereo unspecified)	0.8	1.4	-9.3	2.0	5.9
O=C(NNC1CC(=O)N(c2ccc(Br)cc2)C1=O)c1ccccn1 (stereo unspecified)	-2.6	-6.7	0.3	-1.2	-1.8
Oc1ccc(N=C/C=C/c2cccc(Br)c2)cc1-c1nc2ccccc2s1	23.2	2.9	0.6	10.7	51.8*
O=C(Nc1ccc(C(=O)N2CCN(c3ccccn3)CC2)cc1)c1ccc(Br)o1	1.3	1.7	6.4	-0.2	-5.4
Cc1ccc(OCC(O)CN2CCC(Cc3ccccc3)CC2)c(C)c1 (stereo unspecified)	-1.5	-3.4	-8.1	1.0	0.9
O=C(Nc1ccc(O)cc1)c1ccc2c(c1)C(=O)N(Cc1ccco1)C2=O	-0.3	0.0	-2.3	2.8	14.7
Oc1cccc(Nc2ccccc2)c1	0.2	-0.3	2.2	-3.7	-14.6
CCOC(=O)c1cnc2nc(COc3ccccc3)[nH]n2c1=O	-1.3	-4.7	-1.5	-1.8	-0.5
OC[C@@H]1CN(Cc2ccccc2)C[C@H](n2cnc3c(N4CCOCC4)ncnc32)O1	-1.1	.	0.4	23.4	0.8
CCOc1ccc(/C=C2\CCCc3c2nc2ccccc2c3C(=O)O)cc1OC	-5.8	.	-18.9	-78.4	78.1*
S=c1[nH]nc(-c2cc(-c3ccccc3)n[nH]2)n1/N=C/c1cccc(Cl)c1	10.2	3.8	88.4*	9.1	5.1
C#CCn1cc(C=C2C(=O)c3ccccc3C2=O)c2ccccc21	6.3	-3.9	-12.0	-5.0	59.6*

High-throughput results as filed in PubChem.
